Assay results taken from ChEMBL document CHEMBL1140118, “Design, synthesis, and structure-activity relationships of novel insulin receptor tyrosine kinase activators” (J Med Chem, 2008).
Active and inactive are the calls of the source. The rule behind the calls is not given here.

Key:
Insulin receptor = Insulin receptor (Mus musculus, UniProt P15208); assay: Activation of insulin receptor tyrosine kinase in mouse 3T3-L1 cells assessed as increase in 2-deoxy-D-[14C]glucose transport in presence of insulin; assay type: cell-based
Chain of Insulin receptor (P15208 28-748 limits assumed): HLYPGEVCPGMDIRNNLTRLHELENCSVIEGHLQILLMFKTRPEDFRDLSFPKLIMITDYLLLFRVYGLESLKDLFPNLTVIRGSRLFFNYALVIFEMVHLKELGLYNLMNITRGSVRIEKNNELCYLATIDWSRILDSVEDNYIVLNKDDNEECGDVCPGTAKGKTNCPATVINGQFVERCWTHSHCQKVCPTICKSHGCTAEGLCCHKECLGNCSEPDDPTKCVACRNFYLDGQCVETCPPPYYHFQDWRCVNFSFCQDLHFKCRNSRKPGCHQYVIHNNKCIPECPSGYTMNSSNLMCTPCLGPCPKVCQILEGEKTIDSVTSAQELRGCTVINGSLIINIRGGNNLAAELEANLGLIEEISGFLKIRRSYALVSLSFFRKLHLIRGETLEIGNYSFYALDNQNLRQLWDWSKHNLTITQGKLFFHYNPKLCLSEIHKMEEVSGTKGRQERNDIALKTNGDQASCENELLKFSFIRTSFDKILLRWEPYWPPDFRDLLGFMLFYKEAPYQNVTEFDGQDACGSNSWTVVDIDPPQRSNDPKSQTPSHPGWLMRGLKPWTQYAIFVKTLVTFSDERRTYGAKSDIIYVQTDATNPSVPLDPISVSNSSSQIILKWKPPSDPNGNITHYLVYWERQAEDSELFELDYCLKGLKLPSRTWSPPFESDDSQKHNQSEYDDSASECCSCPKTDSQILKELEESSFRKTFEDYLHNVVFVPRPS
Chain of Insulin receptor (P15208 753-1372 limits assumed): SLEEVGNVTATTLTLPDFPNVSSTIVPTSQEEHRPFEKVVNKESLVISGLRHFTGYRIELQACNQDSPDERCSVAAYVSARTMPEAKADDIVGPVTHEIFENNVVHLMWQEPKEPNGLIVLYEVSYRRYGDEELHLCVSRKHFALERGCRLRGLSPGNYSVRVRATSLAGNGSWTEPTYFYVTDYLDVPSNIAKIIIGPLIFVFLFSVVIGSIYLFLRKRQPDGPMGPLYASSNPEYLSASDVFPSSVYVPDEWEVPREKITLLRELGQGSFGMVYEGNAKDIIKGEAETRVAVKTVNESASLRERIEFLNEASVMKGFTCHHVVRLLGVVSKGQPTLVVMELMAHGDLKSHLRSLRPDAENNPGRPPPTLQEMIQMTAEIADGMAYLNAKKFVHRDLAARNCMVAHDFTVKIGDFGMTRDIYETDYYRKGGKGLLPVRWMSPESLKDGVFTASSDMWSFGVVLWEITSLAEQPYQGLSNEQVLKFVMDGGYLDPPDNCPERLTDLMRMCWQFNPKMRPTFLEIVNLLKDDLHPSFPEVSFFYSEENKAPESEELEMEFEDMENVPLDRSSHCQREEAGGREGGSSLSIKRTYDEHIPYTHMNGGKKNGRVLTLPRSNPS
Outline: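 Differentiated, 16 h serum-starved 3T3-L1 adipocytes were exposed to compound plus 5.6 nM insulin (submaximal) for 30 min at 37 °C. They were then pulsed 30 min with 0.5 µCi/mL 2-deoxy-D-[14C]glucose and lysate counts were read. Four concentrations were tested in triplicate. EC50 came from nonlinear regression of untransformed data, given as mean ± SEM when n ≥ 3.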

[1] = target: Insulin receptor (Homo sapiens) (UniProt P06213); assay: Effect on autophosphorylation of human insulin receptor cytoplasmic kinase domain
Chain of Insulin receptor (Homo sapiens) (P06213 28-758 limits assumed): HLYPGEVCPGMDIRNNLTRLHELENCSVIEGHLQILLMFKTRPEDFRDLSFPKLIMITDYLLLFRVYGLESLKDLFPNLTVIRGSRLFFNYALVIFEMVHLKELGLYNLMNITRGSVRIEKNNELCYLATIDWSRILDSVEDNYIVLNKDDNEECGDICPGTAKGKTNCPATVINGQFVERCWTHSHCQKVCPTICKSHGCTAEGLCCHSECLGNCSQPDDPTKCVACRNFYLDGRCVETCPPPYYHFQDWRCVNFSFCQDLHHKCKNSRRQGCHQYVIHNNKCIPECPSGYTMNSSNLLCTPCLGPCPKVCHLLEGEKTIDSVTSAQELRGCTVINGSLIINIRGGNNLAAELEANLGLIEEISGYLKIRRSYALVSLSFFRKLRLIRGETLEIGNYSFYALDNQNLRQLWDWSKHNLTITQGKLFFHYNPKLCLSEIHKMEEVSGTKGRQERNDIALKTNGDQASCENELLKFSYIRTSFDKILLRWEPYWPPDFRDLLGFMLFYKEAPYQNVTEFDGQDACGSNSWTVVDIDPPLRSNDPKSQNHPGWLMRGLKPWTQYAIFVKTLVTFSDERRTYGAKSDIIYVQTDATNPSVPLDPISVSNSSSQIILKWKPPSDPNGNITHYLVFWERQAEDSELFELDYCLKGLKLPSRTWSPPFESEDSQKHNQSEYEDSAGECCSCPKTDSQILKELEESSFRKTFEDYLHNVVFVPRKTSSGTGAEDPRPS
Chain of Insulin receptor (Homo sapiens) (P06213 763-1382 limits assumed): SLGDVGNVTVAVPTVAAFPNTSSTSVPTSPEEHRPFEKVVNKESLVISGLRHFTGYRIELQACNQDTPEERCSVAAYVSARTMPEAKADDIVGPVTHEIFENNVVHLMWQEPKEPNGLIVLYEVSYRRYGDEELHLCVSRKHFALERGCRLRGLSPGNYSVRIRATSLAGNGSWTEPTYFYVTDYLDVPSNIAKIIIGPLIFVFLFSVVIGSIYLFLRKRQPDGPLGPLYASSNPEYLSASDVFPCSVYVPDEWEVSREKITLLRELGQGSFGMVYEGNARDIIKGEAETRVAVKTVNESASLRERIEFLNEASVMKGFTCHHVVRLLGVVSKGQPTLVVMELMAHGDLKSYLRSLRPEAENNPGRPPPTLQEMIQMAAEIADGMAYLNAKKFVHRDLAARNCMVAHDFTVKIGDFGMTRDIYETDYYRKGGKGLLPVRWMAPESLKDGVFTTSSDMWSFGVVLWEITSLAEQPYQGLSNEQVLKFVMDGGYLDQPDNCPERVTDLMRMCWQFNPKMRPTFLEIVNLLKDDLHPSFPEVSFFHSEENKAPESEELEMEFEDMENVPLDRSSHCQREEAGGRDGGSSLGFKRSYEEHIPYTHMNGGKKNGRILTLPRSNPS
Outline: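 Recombinant human IR cytoplasmic domain (200 ng) in 50 mM Tris pH 7.4 with 2 mM MnCl2, 10 mM MgCl2, 50 µM ATP and [γ-32P]ATP (10 µCi) was incubated with varied compound concentrations for 10 min at 25 °C. Incorporated label was measured by scintillation counting, either of excised SDS-PAGE bands or of TCA precipitates washed with phosphoric acid.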

[2] = target: Insulin receptor (Homo sapiens) (UniProt P06213); assay: Activation of human insulin receptor overexpressed in mouse 3T3-HIR cells assessed as increase in phosphotyrosine at >=18 uM in absence of insulin; assay type: cell-based
3T3-L1 [3] = assay: Increase in insulin-stimulated glucose transport in mouse 3T3-L1 cells at >=30 uM in presence of insulin; assay type: functional, cell-based
3T3-L1 [4] = assay: Increase in glucose transport in mouse 3T3-L1 cells at 50 uM in absence of insulin; assay type: functional
Outline: (§1)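 Differentiated 3T3-L1 adipocytes (induced 72 h with dexamethasone, IBMX and insulin, then 48 h with insulin, then 4 days in normal medium) were serum-starved 16 h in 0.1% BSA. Compound was added without insulin for 30 min at 37 °C. Uptake of 0.5 µCi/mL 2-deoxy-D-[14C]glucose over 30 min was read by scintillation counting of lysates after a cold PBS rinse.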

[5] = target: Insulin receptor (Homo sapiens) (UniProt P06213); assay: Activation of human insulin receptor overexpressed in mouse 3T3-HIR cells assessed as increase in phosphotyrosine at 3 uM in presence of insulin; assay type: cell-based
Rattus norvegicus [6] = assay: Reduction in blood glucose level in streptozotocin-induced hypoinsulinemic CD rat at 1000 mg/kg, po after 30 mins after glucose loading by oral glucose tolerance test; assay type: functional; parameters: scale not given: the % may be the effect or the level left
Outline: (§2)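 Male CD IGS rats (250-300 g) received streptozotocin 60 mg/kg ip and were enrolled if fed glucose was ≥250 mg/dL. On day 4 post-STZ they were fasted overnight and randomized on baseline glucose (n = 12/group). They got compound or PBS, then a 50% dextrose load by gavage (4 mL/kg). Tail blood glucose was read by glucometer, and groups were compared by unpaired t test.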

Rattus norvegicus [7] = assay: Reduction in blood glucose level in streptozotocin-induced hypoinsulinemic CD rat at 50 mg/kg, ip after 30 mins after glucose loading by oral glucose tolerance test; assay type: functional; parameters: scale not given: the % may be the effect or the level left; outline: as §2
3T3-L1 [8] = assay: Increase in GLUT4 content in mouse 3T3-L1 cell plasma membrane at 56 uM in presence of insulin; assay type: functional
3T3-L1 [9] = assay: Increase in glucose transport in mouse 3T3-L1 cells at 30 uM in absence of insulin; assay type: functional; outline: as §1
[10] = target: Insulin receptor (Mus musculus) (UniProt P15208); assay: Activation of insulin receptor tyrosine kinase in mouse 3T3-L1 cells assessed as increase in 2-deoxy-D-[14C]glucose transport in absence of insulin; assay type: cell-based; outline: as §1
Chain of Insulin receptor (Mus musculus) (P15208 28-748 limits assumed): as the sequence (P15208 28-748 limits assumed) above
Chain of Insulin receptor (Mus musculus) (P15208 753-1372 limits assumed): as the sequence (P15208 753-1372 limits assumed) above

| Structure (SMILES) | EC50 (Insulin receptor) | also measured |
| --- | --- | --- |
| CN(C(=O)N(C)c1ccc2ccc(S(=O)(=O)Nc3ccc(Cl)c(C(=O)O)c3)cc2c1)c1ccc2ccc(S(=O)(=O)Nc3ccc(Cl)c(C(=O)O)c3)cc2c1 | > 200 µM | – |
| O=C(Nc1ccc2c(O)cc(S(=O)(=O)Nc3cccc(-c4nn[nH]n4)c3)cc2c1)Nc1ccc2c(O)cc(S(=O)(=O)Nc3cccc(-c4nn[nH]n4)c3)cc2c1 | 73 µM | – |
| O=C(Nc1ccc2ccc(S(=O)(=O)Nc3cccc(C(=O)O)c3)cc2c1)Nc1ccc2ccc(S(=O)(=O)Nc3cccc(C(=O)O)c3)cc2c1 | 24 µM | – |
| CC(=O)N(CCN(C(C)=O)c1ccc2ccc(S(=O)(=O)Nc3ccc(Cl)c(C(=O)O)c3)cc2c1)c1ccc2ccc(S(=O)(=O)Nc3ccc(Cl)c(C(=O)O)c3)cc2c1 | > 200 µM | – |
| O=C(Nc1ccc2ccc(S(=O)(=O)Nc3ccc(O)c(C(=O)O)c3)cc2c1)Nc1ccc2ccc(S(=O)(=O)Nc3ccc(O)c(C(=O)O)c3)cc2c1 | 9 µM | – |
| O=C(Nc1ccc2c(O)cc(S(=O)(=O)Nc3ccc(C(=O)O)cc3)cc2c1)Nc1ccc2c(O)cc(S(=O)(=O)Nc3ccc(C(=O)O)cc3)cc2c1 | 103 µM | – |
| O=C(Nc1ccc2ccc(S(=O)(=O)Nc3ccc(Cl)c(S(=O)(=O)O)c3)cc2c1)Nc1ccc2ccc(S(=O)(=O)Nc3ccc(Cl)c(S(=O)(=O)O)c3)cc2c1 | 6 µM | – |
| O=C(Nc1ccc2ccc(S(=O)(=O)Nc3cccc(O)c3)cc2c1)Nc1ccc2ccc(S(=O)(=O)Nc3cccc(O)c3)cc2c1 | > 200 µM | – |
| O=C(Nc1ccc2ccc(C(=O)Nc3cccc(S(=O)(=O)O)c3)cc2c1)Nc1ccc2ccc(C(=O)Nc3cccc(S(=O)(=O)O)c3)cc2c1 | > 200 µM | – |
| O=C(Nc1ccc2ccc(S(=O)(=O)Nc3ccc(Cl)c(C(=O)O)c3)cc2c1)Nc1ccc2ccc(S(=O)(=O)Nc3ccc(Cl)c(C(=O)O)c3)cc2c1 | 16 µM | – |
| O=C(Nc1ccc2c(O)cc(S(=O)(=O)Nc3cccc(C(=O)O)c3Cl)cc2c1)Nc1ccc2c(O)cc(S(=O)(=O)Nc3cccc(C(=O)O)c3Cl)cc2c1 | 121 µM | – |
| O=C(Nc1ccc2c(O)cc(S(=O)(=O)Nc3cccc(C(=O)O)c3)cc2c1)Nc1ccc2c(O)cc(S(=O)(=O)Nc3cccc(C(=O)O)c3)cc2c1 | 43 µM | – |
| O=C(Nc1ccc2c(O)cc(S(=O)(=O)Nc3cccc(C(F)(F)F)c3)cc2c1)Nc1ccc2c(O)cc(S(=O)(=O)Nc3cccc(C(F)(F)F)c3)cc2c1 | > 200 µM | – |
| CN(c1cccc(S(=O)(=O)O)c1)S(=O)(=O)c1ccc2ccc(NC(=O)Nc3ccc4ccc(S(=O)(=O)N(C)c5cccc(S(=O)(=O)O)c5)cc4c3)cc2c1 | 91 µM | – |
| O=C(Nc1ccc2c(O)cc(S(=O)(=O)Nc3ccc(O)c(C(=O)O)c3)cc2c1)Nc1ccc2c(O)cc(S(=O)(=O)Nc3ccc(O)c(C(=O)O)c3)cc2c1 | 43 µM | – |
| O=C(Nc1ccc2ccc(S(=O)(=O)O)cc2c1)Nc1ccc2ccc(S(=O)(=O)Nc3ccc(Cl)c(S(=O)(=O)O)c3)cc2c1 | > 200 µM | – |
| O=C(Nc1ccc2c(O)cc(S(=O)(=O)Nc3cccc(S(=O)(=O)O)c3)cc2c1)Nc1ccc2c(O)cc(S(=O)(=O)Nc3cccc(S(=O)(=O)O)c3)cc2c1 | 26 µM | Activity [1]: Dose-dependent effect |
| O=C(Nc1ccc2c(O)cc(S(=O)(=O)Nc3ccc(Cl)c(S(=O)(=O)[O-])c3)cc2c1)Nc1ccc2c(O)cc(S(=O)(=O)Nc3ccc(Cl)c(S(=O)(=O)[O-])c3)cc2c1.[Na+].[Na+] | 5 µM | Activity [2]: Active; Activity (3T3-L1 [3]): Active; Activity (3T3-L1 [4]): 875%; Activity [5]: 75%; Activity (Rattus norvegicus [6]): 32%; Activity (Rattus norvegicus [7]): 25%; Activity (3T3-L1 [8]): 85%; Activity (3T3-L1 [9]): 340% |
| O=C(Nc1ccc2ccc(C(=O)Nc3cccc(C(=O)O)c3)cc2c1)Nc1ccc2ccc(C(=O)Nc3cccc(C(=O)O)c3)cc2c1 | > 200 µM | – |
| N#Cc1cccc(NS(=O)(=O)c2ccc3ccc(NC(=O)Nc4ccc5ccc(S(=O)(=O)Nc6cccc(C#N)c6)cc5c4)cc3c2)c1 | > 200 µM | – |
| O=C(Nc1ccc2c(O)cc(S(=O)(=O)Nc3ccc(Cl)c(C(=O)O)c3)cc2c1)Nc1ccc2c(O)cc(S(=O)(=O)Nc3ccc(Cl)c(C(=O)O)c3)cc2c1 | 18 µM | – |

| Structure (SMILES) | EC50 (Insulin receptor) | also measured |
| --- | --- | --- |
| O=C(Nc1ccc2ccc(S(=O)(=O)Nc3cccc([N+](=O)[O-])c3)cc2c1)Nc1ccc2ccc(S(=O)(=O)Nc3cccc([N+](=O)[O-])c3)cc2c1 | > 200 µM | – |
| O=C(Nc1ccc2c(O)cc(S(=O)(=O)Nc3ccccc3C(=O)O)cc2c1)Nc1ccc2c(O)cc(S(=O)(=O)Nc3ccccc3C(=O)O)cc2c1 | 93 µM | – |
| O=C(Nc1ccc2ccc(S(=O)(=O)Nc3cccc(-c4nn[nH]n4)c3)cc2c1)Nc1ccc2ccc(S(=O)(=O)Nc3cccc(-c4nn[nH]n4)c3)cc2c1 | 54 µM | – |
| NC(=Nc1ccc2ccc(S(=O)(=O)Nc3ccc(Cl)c(C(=O)O)c3)cc2c1)Nc1ccc2ccc(S(=O)(=O)Nc3ccc(Cl)c(C(=O)O)c3)cc2c1 | 179 µM | – |
| O=C(Nc1ccc2ccc(S(=O)(=O)O)cc2c1)Nc1ccc2ccc(S(=O)(=O)Nc3ccc(O)c(C(=O)O)c3)cc2c1 | > 200 µM | – |
| NS(=O)(=O)c1cccc(NS(=O)(=O)c2ccc3ccc(NC(=O)Nc4ccc5ccc(S(=O)(=O)Nc6cccc(S(N)(=O)=O)c6)cc5c4)cc3c2)c1 | > 200 µM | – |
| O=C(O)c1cc(NS(=O)(=O)c2ccc3ccc(N4CCN(c5ccc6ccc(S(=O)(=O)Nc7ccc(Cl)c(C(=O)O)c7)cc6c5)C4=O)cc3c2)ccc1Cl | 56 µM | – |
| O=C(O)Cc1cccc(NS(=O)(=O)c2cc(O)c3ccc(NC(=O)Nc4ccc5c(O)cc(S(=O)(=O)Nc6cccc(CC(=O)O)c6)cc5c4)cc3c2)c1 | > 200 µM | – |
| CNC(=Nc1ccc2ccc(S(=O)(=O)Nc3ccc(Cl)c(C(=O)O)c3)cc2c1)Nc1ccc2ccc(S(=O)(=O)Nc3ccc(Cl)c(C(=O)O)c3)cc2c1 | > 200 µM | – |
| O=C(Nc1ccc2ccc(S(=O)(=O)Nc3ccc(C(=O)O)cc3)cc2c1)Nc1ccc2ccc(S(=O)(=O)Nc3ccc(C(=O)O)cc3)cc2c1 | 183 µM | – |
| O=C(O)c1cc(NS(=O)(=O)c2ccc3ccc(NC(=S)Nc4ccc5ccc(S(=O)(=O)Nc6ccc(Cl)c(C(=O)O)c6)cc5c4)cc3c2)ccc1Cl | 162 µM | – |
| N#CN=C(Nc1ccc2ccc(S(=O)(=O)Nc3ccc(Cl)c(C(=O)O)c3)cc2c1)Nc1ccc2ccc(S(=O)(=O)Nc3ccc(Cl)c(C(=O)O)c3)cc2c1 | > 200 µM | – |
| O=C(Nc1ccc2ccc(S(=O)(=O)Nc3cccc(C(=O)O)c3O)cc2c1)Nc1ccc2ccc(S(=O)(=O)Nc3cccc(C(=O)O)c3O)cc2c1 | 150 µM | – |
| O=C(Nc1ccc2c(O)c(/N=N/c3ccc(/N=N/c4ccc(S(=O)(=O)O)cc4)cc3S(=O)(=O)O)c(S(=O)(=O)O)cc2c1)Nc1ccc2c(O)cc(S(=O)(=O)O)c(/N=N/c3ccc(/N=N/c4ccc(S(=O)(=O)O)cc4)cc3S(=O)(=O)O)c2c1 | 90 µM | Activity [1]: Dose-dependent effect; Activity [10]: inactive |
| O=C(O)c1cc(NS(=O)(=O)c2ccc3ccc(NCCNc4ccc5ccc(S(=O)(=O)Nc6ccc(Cl)c(C(=O)O)c6)cc5c4)cc3c2)ccc1Cl | > 200 µM | – |
| O=C(Nc1ccc2ccc(S(=O)(=O)Nc3ccc([N+](=O)[O-])c(C(=O)O)c3)cc2c1)Nc1ccc2ccc(S(=O)(=O)Nc3ccc([N+](=O)[O-])c(C(=O)O)c3)cc2c1 | 40 µM | – |
| O=C(Nc1ccc2ccc(S(=O)(=O)Nc3ccccc3C(=O)O)cc2c1)Nc1ccc2ccc(S(=O)(=O)Nc3ccccc3C(=O)O)cc2c1 | 41 µM | – |
| O=C(Nc1ccc2ccc(S(=O)(=O)Nc3ccc(S(=O)(=O)O)cc3)cc2c1)Nc1ccc2ccc(S(=O)(=O)Nc3ccc(S(=O)(=O)O)cc3)cc2c1 | 94 µM | – |
| O=C(Nc1ccc2ccc(S(=O)(=O)Nc3cccc(S(=O)(=O)O)c3)cc2c1)Nc1ccc2ccc(S(=O)(=O)Nc3cccc(S(=O)(=O)O)c3)cc2c1 | 22 µM | – |
| O=C(Nc1ccc2c(O)cc(S(=O)(=O)Nc3cccc(CO)c3)cc2c1)Nc1ccc2c(O)cc(S(=O)(=O)Nc3cccc(CO)c3)cc2c1 | > 200 µM | – |
| O=C(Nc1ccc2ccc(S(=O)(=O)Nc3ccccc3)cc2c1)Nc1ccc2ccc(S(=O)(=O)Nc3ccccc3)cc2c1 | > 200 µM | – |
